Assay results of several laboratories.
Lines come from different studies, so protocols differ.
SLC6A3: Sodium-dependent dopamine transporter (SLC6A3, Homo sapiens, UniProt Q01959)
DRD3: D(3) dopamine receptor (DRD3, Homo sapiens, UniProt P35462)
HDAC5: Histone deacetylase 5 (HDAC5, Homo sapiens, UniProt Q9UQL6)

target	effect on	mode	method	IC50 [µM]	SMILES
SLC6A3	transporter uptake	inhibitor	radiometric	9.3	O[C@@H]1[C@H](O)[C@@H]2C[C@@H]2[C@H]1n1cnc2c(NCCC3CC3)ncnc21
DNA-dependent protein kinase catalytic subunit (PRKDC, Homo sapiens, UniProt P78527)	enzyme activity	inhibitor	–	0.202	CN(C)C(=O)c1cc2cnc(Nc3ccc(-c4cccc5c(=O)cc(N6CCOCC6)oc45)cc3)nc2n1C1CCCC1
Cyclin-dependent kinase 12, with cyclin K (CDK12, Homo sapiens, UniProt Q9NYV4)	enzyme activity	inhibitor	–	> 1	Cc1cc(O)c(-c2ccc([C@@H](C)CN(C)C)cc2)c2c1[nH]c(=O)c1sccc12
DNA repair nuclease/redox regulator APEX1 (APEX1, Homo sapiens, UniProt P27695)	enzyme activity	inhibitor	–	> 100	Nc1cnccc1Nc1ccc(Cl)c(Cl)c1
DRD3	β-arrestin recruitment	antagonist	–	5.2	CCc1ccc(NS(=O)(=O)c2c(C)[nH]c(C)c2C(=O)N2CCC(F)(F)C2)cc1Cl
HDAC5	enzyme activity	inhibitor	–	1.14	O=C(NO)c1ccc(Cn2cnc3c(Nc4cccc([N+](=O)[O-])c4)ncnc32)cc1
HDAC5	enzyme activity	inhibitor	–	> 10	COc1ccc(N(Cc2csc(-c3ccc(C)cc3)n2)C(=O)CCCCCC(=O)NO)cc1
DRD3	β-arrestin recruitment	antagonist	–	41	Cc1[nH]c(C)c(C(=O)N2CCC(F)(F)C2)c1C(=O)Nc1ccc(C(F)(F)F)c(Cl)c1
Carbonic anhydrase 12 (CA12, Homo sapiens, UniProt O43570)	enzyme activity	inhibitor	absorbance	2.82	CN1CCN(c2nc(-c3cc4cc(Br)ccc4oc3=O)cs2)CC1
Taste receptor type 2 member 16 (TAS2R16, Homo sapiens, UniProt Q9NYV7, N96T)	inositol phosphate	antagonist	TR-FRET	2180	CCCN(CCC)S(=O)(=O)c1ccc(C(=O)O)cc1
DRD3	G protein activation	antagonist	BRET	21	Cc1[nH]c(C)c(S(=O)(=O)Nc2ccc(C(F)(F)F)c(Cl)c2)c1C(=O)N1CCc2ccccc21
SLC6A3	transporter uptake	inhibitor	radiometric	0.38	CNc1nc(C#Cc2ccc(Cl)s2)nc2c1ncn2[C@H]1[C@H](O)[C@H](O)[C@]2(C(=O)OC)C[C@H]12
HDAC5	enzyme activity	inhibitor	–	> 10	COc1ccc(N(Cc2csc(-c3ccccc3)n2)C(=O)CCCCCC(=O)NO)cc1
SLC6A3	transporter uptake	inhibitor	–	0.069	NC(=O)c1nnn(Cc2cc(Cl)c(C(=O)c3ccc(Cl)cc3)c(Cl)c2)c1N
DRD3	β-arrestin recruitment	antagonist	–	2.8	Cc1[nH]c(C)c(S(=O)(=O)Nc2ccc(C(F)(F)F)c(Cl)c2)c1C(=O)N1CCCC1
Discoidin domain-containing receptor 2 (DDR2, Homo sapiens, UniProt Q16832)	cell-free assay	–	TR-FRET	0.0533	COc1c(Cl)cccc1Nc1c(-c2ccncc2OC[C@@H]2COCCO2)[nH]c2c1C(=O)NCC2
